Compound activity from PubChem BioAssay.
Hits are enriched below; roughly 29% of the tested compounds scored in any of these assays.
CYP2C19 activ: increases human CYP2C19 enzyme activity; P33261; recombinant CYP2C19, luciferin-H EGE luminescence; active compounds read high; 0 = fully inhibited enzyme, 1 = untreated enzyme; activation factor at 5 µM; 96,000 tested, under 10 active; AID 1025;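 active means activation factor of at least 2 at 5 µM in the primary screen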
Ecoli tolC: E. coli tolC mutant growth inhibition | E. coli BW25113 tolC mutant growth, OD615 | growth inhibition, % at 10 µM (by protocol) | 65,000 tested, 2.2% active | AID 573;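 active means growth inhibition at or above a cutoff equal to the mean over every tested compound plus 3 SD, cut at about 60% in these data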;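 further: growth measured after 20 h incubation at 37 °C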
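Material: E. coli BW25113 ΔtolC::kan, tolC deletion mutant strain. Measure: percent growth inhibition. Schedule: 37 °C, 20 h exposure. Doses: single-point testing at 10 µM. Signal: A615 absorbance measurement. Buffer or medium: kanamycin-containing LB broth (50 µg/mL).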
E coli WT exp: growth inhibitors of E. coli BW25113 wild type. OD600 absorbance. growth inhibition, % at 100 µM. 98,000 tested, 0.15% active. AID 710;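 active means growth inhibition above about 50% at one test dose, limit read from the data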;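 further: growth measured after 20 h incubation at 37 °C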
CYP2C19 inhib: human CYP2C19 inhibition; P33261; CYP2C19 Supersomes, luciferin-H EGE luminescence, 30 min; inhibition, % at 5 µM; 96,000 tested, 21% active; AID 778;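 active means CYP2C19 inhibition above a set limit at 5 µM in the primary screen, cut at about 50% in these data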
CYP2C9 activ: activators of human CYP2C9. activation factor at 5 µM. P11712. AID 1024. 96,000 tested, 1.4% active. recombinant CYP2C9, luciferin-H conversion, luminescence; active compounds read high; factor 1 = untreated enzyme, 0 = blocked;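 active means activation factor of 2 or more for CYP2C9 at a 5 µM dose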
Target sequence (P11712 whole entry, looked up): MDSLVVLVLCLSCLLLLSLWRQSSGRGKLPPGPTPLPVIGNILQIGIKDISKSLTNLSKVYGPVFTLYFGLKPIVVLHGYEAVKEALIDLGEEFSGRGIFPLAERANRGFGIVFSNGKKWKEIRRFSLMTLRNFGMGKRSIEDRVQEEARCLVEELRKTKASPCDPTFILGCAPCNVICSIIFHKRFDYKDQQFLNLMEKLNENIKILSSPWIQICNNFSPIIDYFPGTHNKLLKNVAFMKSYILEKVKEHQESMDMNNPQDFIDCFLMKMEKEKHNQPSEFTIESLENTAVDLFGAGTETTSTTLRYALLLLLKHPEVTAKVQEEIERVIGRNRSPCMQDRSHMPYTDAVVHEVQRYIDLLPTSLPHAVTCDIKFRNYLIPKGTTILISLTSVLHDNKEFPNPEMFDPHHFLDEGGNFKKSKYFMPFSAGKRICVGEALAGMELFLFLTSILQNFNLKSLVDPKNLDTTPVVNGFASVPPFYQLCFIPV
CYP2C9 inhib: blocks human cytochrome P450 2C9; AID 777; P11712; inhibition, % at 5 µM; CYP2C9 Supersomes, luciferin-H conversion, luminescence; 96,000 tested, 20% active;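 active means blocking of liver enzyme CYP2C9 beyond about 50% at 5 µM, limit read from the data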
Hits are given with their value; – = inactive; · = no result shown.

SMILES | CYP2C19 activ | Ecoli tolC | E coli WT exp | CYP2C19 inhib | CYP2C9 activ | CYP2C9 inhib
CCC(Sc1nc2cc3c(cc2c(=O)n1Cc1ccco1)OCO3)C(=O)Nc1cccc(OC)c1 (stereo not given) | – | – | – | – | – | 60
O=C(CSc1ncc(-c2ccccc2)n1C1CCCC1)N1CCc2ccccc21 | – | · | – | 65 | – | 51
COc1ccccc1NS(=O)(=O)c1ccc(OC)c(OC)c1 | – | – | – | 99 | 2.6 | –
O=C(NCCc1ccccc1)C1CCCN1C(=O)Nc1ccc(F)cc1 (stereo not given) | – | – | – | – | – | –
CN1CC=C2C(C#N)=C(N)C(C#N)(C#N)[C@H](c3cccc(Cl)c3)C2C1 (stereo not given in full) | – | – | – | – | – | –
Nc1c(-c2ccccc2)cnn1-c1cccc([N+](=O)[O-])c1 | – | · | – | – | – | –
Cc1cc(=O)[nH]c(SCCOc2ccc3c(c2)CCC3)n1 | – | – | – | – | – | –
Cc1cc(C)n2nc(/C(C#N)=C/c3ccccc3)c(C#N)c2n1 | – | · | – | – | – | –
CC(N=c1ccccn1C(=O)Nc1ccc(Cl)cc1)c1ccco1 (stereo not given) | – | – | – | – | – | –
Cc1ccn2c(C(=O)c3ccc(Cl)cc3)cnc2c1 | – | · | – | 79 | – | 75
CCOc1c(OC)cccc1C1CC(=O)Nc2cc3c(cc21)OCCO3 (stereo not given) | – | – | – | 93.9 | – | 69.7
Cc1ccc2oc3nc(C)c(C(=O)Nc4cccc(C(F)(F)F)c4)cc3c(=O)c2c1 | – | · | – | – | – | 88.4
O=C(Cn1nnc(-c2ccccc2F)n1)Nc1cccc2ncccc12 | – | – | – | 63 | – | –
Cc1ccnc(NS(=O)(=O)c2ccc(NS(=O)(=O)Cc3ccccc3)cc2)n1 | – | – | – | – | – | –
CCN(CC)CCCN(C(=O)c1cccs1)c1nc(-c2ccc(OC)cc2)cs1 | – | – | – | – | – | –
CCCc1nnc(NC(=O)CCC(=O)Nc2ccc(F)cc2)s1 | – | – | – | – | – | –
O=C(c1ccco1)N1CCCC(c2ccccc2)C1 (stereo not given) | – | – | – | – | – | –
CCSc1nc(N2CCOCC2)c2c(c1C#N)CC(C)(C)N(C)C2 | – | · | – | 50.8 | – | 87.4
COc1ccc(C(c2nnnn2C2CCCCC2)N2CCN(c3ccc(OC)cc3)CC2)cc1 (stereo not given) | – | – | – | 72 | – | 85
CC(C)CC(=O)NC(NCC1CCCO1)C(Cl)(Cl)Cl (stereo not given) | – | · | – | 57 | – | –
N#Cc1c(-c2ccccc2)nc2n(c1=O)CCS2 | – | · | – | – | – | –
C=CCn1c(SCc2ccccc2C#N)nnc1-c1cc(Br)ccc1O | – | – | – | 99.2 | – | 78.3
C=CCS/C(=N\n1cnc2ccccc2c1=O)N(CC)CC | – | · | – | 96 | – | 63
CC1CCC(=C(C#N)c2nc(-c3cc4ccccc4oc3=O)cs2)CC1 (stereo not given) | – | · | – | – | – | 88
O=C(Nc1ccn(Cc2ccccc2F)n1)c1ccc(COc2cccc(Br)c2)cc1 | – | · | – | – | – | 88
SMILES | CYP2C19 activ | Ecoli tolC | E coli WT exp | CYP2C19 inhib | CYP2C9 activ | CYP2C9 inhib
O=C(c1ccc2c(c1)OCO2)N1CCCC(c2ccccc2)C1 (stereo not given) | – | – | – | 87.4 | – | –
COC(=O)c1ccc(COC(=O)c2ccccn2)cc1 | – | – | – | – | – | –
Clc1ccc(NC2=NCCCCC2)cc1 | – | – | – | – | – | –
Cc1cccc(S(=O)(=O)C(C#N)c2nc3ccccc3nc2N2CCOCC2)c1 (stereo not given) | – | – | – | – | – | 56
COc1cc(C(=O)Nc2nnc(-c3sccc3C)s2)cc(OC)c1OC | – | – | – | – | – | –
COc1ccccc1NC(=O)CN1CCN(c2ccccc2F)CC1 | – | – | – | 88.4 | – | 65.9
COc1ccc(-c2cc(C(=O)N3CCCc4ccccc43)no2)cc1 | – | 63 | – | – | – | –
CC(C)c1cc(NCC2CCCO2)n2c(nc3ccccc32)c1C#N (stereo not given) | – | · | – | – | – | 73
O=C1CSC(=O)N1CC(O)COc1ccc(Cl)cc1 (stereo not given) | – | – | – | 54 | – | –
CCS(=O)(=O)Nc1cc(-c2nc3cccnc3s2)ccc1C | – | – | – | – | – | –
CCCNc1nc2c(c(=O)n(C)c(=O)n2C)n1CCc1ccccc1 | – | – | – | – | – | –
CC1CCCC(C)N1C(=O)Nc1cccc(Cl)c1 (stereo not given) | – | – | – | – | – | –
